From ChEMBL document CHEMBL1240362, “Intrapulmonary pharmacokinetics of S-013420, a novel bicyclolide antibacterial, in healthy Japanese subjects” (Antimicrob Agents Chemother, 2010)
In brackets after ≈: the same amount, converted by molar mass.

What was measured:
Homo sapiens [1] = assay: Toxicity in healthy human assessed as lymphocytes count in bronchoalveolar fluid at […], po administered as single dose after 2 hrs; format: organism-based, Lung; set-up: route oral; conditions: in vivo
How it was run: (§1)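 Healthy Japanese male never-smokers, aged 20 to 45 years with normal BMI, got one open-label oral 400 mg suspension dose. Four subjects per time group had one fiber-optic bronchoscopic BAL at the assigned post-dose time. The first aliquot was discarded and the last three were pooled. BAL fluid was held on ice and spun at 400 × g for 5 min at 4°C. Pellet cells were counted by hemocytometer, with a differential count on a stained cytocentrifuge preparation.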

Homo sapiens [2] = assay: Toxicity in healthy human assessed as lymphocytes count in bronchoalveolar fluid at […], po administered as single dose after 8 hrs; format: organism-based, Lung; set-up: route oral; conditions: in vivo; how it was run: as §1
Homo sapiens [3] = assay: Toxicity in healthy human assessed as lymphocytes count in bronchoalveolar fluid at […], po administered as single dose after 10 hrs; format: organism-based, Lung; set-up: route oral; conditions: in vivo; how it was run: as §1
Homo sapiens [4] = assay: Toxicity in healthy human assessed as lymphocytes count in bronchoalveolar fluid at […], po administered as single dose after 24 hrs; format: organism-based, Lung; set-up: route oral; conditions: in vivo; how it was run: as §1
Homo sapiens [5] = assay: Toxicity in healthy human assessed as eosinophil count in bronchoalveolar fluid at […], po administered as single dose after 2 hrs; format: organism-based, Lung; set-up: route oral; conditions: in vivo; how it was run: as §1
Homo sapiens [6] = assay: Toxicity in healthy human assessed as other cellular fractions in bronchoalveolar fluid at […], po administered as single dose after 6 hrs; format: organism-based, Lung; set-up: route oral; conditions: in vivo; how it was run: as §1
Homo sapiens [7] = assay: Toxicity in healthy human assessed as other cellular fractions in bronchoalveolar fluid at […], po administered as single dose after 10 hrs; format: organism-based, Lung; set-up: route oral; conditions: in vivo; how it was run: as §1
[8] = Plasma concentration in healthy human at […], po after 2 hrs; format: ADME, organism-based; set-up: route oral
How it was run: (§2)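 Healthy nonsmoking Japanese men, 20-45 y, given one oral 400 mg suspension dose. Blood drawn at 0-72 h, spun at 1,600 × g for 10 min at 4°C, plasma kept at −20°C. Drug measured by validated LC/MS/MS, linear 0.005-5 μg/ml. Values are mean ± SD, n = 28. Cmax, Tmax and t1/2,z are model-independent; AUC0-24 by trapezoidal method.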

[9] = Plasma concentration in healthy human at […], po after 4 hrs; format: ADME, organism-based; set-up: route oral; how it was run: as §2
[10] = Plasma concentration in healthy human at […], po after 10 hrs; format: ADME, organism-based; set-up: route oral; how it was run: as §2
[11] = Plasma concentration in healthy human at […], po after 12 hrs; format: ADME, organism-based; set-up: route oral; how it was run: as §2
[12] = Plasma concentration in healthy human at […], po after 24 hrs; format: ADME, organism-based; set-up: route oral; how it was run: as §2
[13] = Drug level in epithelial lining fluid of healthy human at […] administered as single dose after 2 hrs; format: ADME, organism-based; set-up: route oral; conditions: po, read-out: Drug uptake
How it was run: (§3)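 Four healthy male volunteers per BAL time (2-24 h) after one oral 400 mg suspension dose. Single bronchoscopic lavage; first aliquot discarded, next three pooled. Supernatant separated at 400 × g, 5 min, 4°C, and drug assayed by LC/MS/MS. ELF level = CBAL × urea plasma/urea BAL, with urea corrected for blood contamination via RBC ratio. PK parameters are model-independent, based on the mean concentration at each time.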

[14] = Drug level in epithelial lining fluid of healthy human at […], po administered as single dose after 4 hrs; format: ADME, organism-based; set-up: route oral; conditions: read-out: Drug uptake; how it was run: as §3
[15] = Drug level in alveolar macrophages of healthy human at […], po administered as single dose after 24 hrs; format: ADME, organism-based, Macrophage; set-up: route oral; conditions: read-out: Drug uptake
How it was run: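 One oral 400 mg suspension dose; four volunteers lavaged at each time (2-24 h). Cell pellet from the pooled 2nd-4th aspirates was counted (hemocytometer, stained cytospin differential). Drug in cell suspension measured by HPLC, divided by AM volume assuming 2.42 μl/10^6 cells. Cmax and Tmax are model-independent, based on mean concentrations at each time.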

[16] = Ratio of drug level in epithelial lining fluid to plasma in healthy human at […], po administered as single dose after 6 hrs; format: ADME, organism-based; set-up: route oral
How it was run: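 For each subject, ELF or AM drug level after the single oral 400 mg dose is divided by the plasma level sampled at the BAL time (2-24 h). Ratios are summarized per four-subject group.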

Staphylococcus aureus = assay: Antimicrobial activity against erythromycin-susceptible Staphylococcus aureus; format: functional
Moraxella catarrhalis = assay: Antimicrobial activity against Moraxella catarrhalis; format: functional
Streptococcus pyogenes = assay: Antimicrobial activity against Streptococcus pyogenes; format: functional
[17] = Ratio of AUC (0 to 24 hrs) in plasma of healthy human to MIC90 for Haemophilus influenzae; format: functional
[18] = Ratio of AUC (0 to 24 hrs) in plasma of healthy human to MIC90 for Moraxella catarrhalis; format: functional
[19] = Ratio of AUC (0 to 24 hrs) in […] healthy epithelial lining fluid to MIC90 for erythromycin-susceptible Staphylococcus aureus; format: functional
[20] = Ratio of AUC (0 to 24 hrs) in […] healthy epithelial lining fluid to MIC90 for Haemophilus influenzae; format: functional
[21] = Cmax in alveolar macrophages of healthy human at 400 mg, po administered as single dose
[22] = Tmax in alveolar macrophages of healthy human at 400 mg, po administered as single dose
[23] = Tmax in epithelial lining fluid of healthy human at 400 mg, po administered as single dose
[24] = Terminal-phase half-life in epithelial lining fluid of healthy human at 400 mg, po administered as single dose; conditions: read-out: beta t1/2 (converted)
[25] = AUC (0 to 24 hrs) in plasma of healthy human at 400 mg, po administered as single dose by linear trapezoidal method
[26] = Ratio of drug level in alveolar macrophages to plasma in healthy human at 400 mg, po administered as single dose after 2 hrs
[27] = Ratio of drug level in epithelial lining fluid to plasma in healthy human at 400 mg, po administered as single dose after 24 hrs
[28] = AUC (0 to 24 hrs) in alveolar macrophages of healthy human at 400 mg, po administered as single dose by linear trapezoidal method
Homo sapiens [29] = assay: Toxicity in healthy human assessed as eosinophil count in bronchoalveolar fluid at 400 mg, po administered as single dose after 10 hrs; conditions: in vivo
Homo sapiens [30] = assay: Toxicity in healthy human assessed as eosinophil count in bronchoalveolar fluid at 400 mg, po administered as single dose after 12 hrs; conditions: in vivo
Homo sapiens [31] = assay: Toxicity in healthy human assessed as other cellular fractions in bronchoalveolar fluid at 400 mg, po administered as single dose after 2 hrs; conditions: in vivo
Homo sapiens [32] = assay: Toxicity in healthy human assessed as other cellular fractions in bronchoalveolar fluid at 400 mg, po administered as single dose after 4 hrs; conditions: in vivo
Homo sapiens [33] = assay: Toxicity in healthy human assessed as alveolar macrophage count in bronchoalveolar fluid at 400 mg, po administered as single dose after 8 hrs; conditions: in vivo

CC[C@H]1OC(=O)[C@H](C)C(=O)[C@H](C)[C@@H](O[C@@H]2O[C@H](C)C[C@H](N(C)C)[C@H]2O)[C@@]2(C)C[C@@H](C)/C(=N\C(C)=O)[C@H](C)[C@@H](OC/C(=N\OCc3ccc(-n4cccn4)nc3)CO2)[C@]1(C)O [MODITHROMYCIN]
Activity (Homo sapiens [1]): 15.3% | Activity (Homo sapiens [2]): 9.3% | Activity (Homo sapiens [3]): 13.6% | Activity (Homo sapiens [4]): 10.8% | Activity (Homo sapiens [5]): 0% | Activity (Homo sapiens [6]): 0.1% | Activity (Homo sapiens [7]): 0.5% | concentration at 2 h [8]: 646 ng/mL | concentration at 4 h [9]: 575 ng/mL | concentration at 10 h [10]: 429 ng/mL | concentration at 12 h [11]: 424 ng/mL | concentration at 24 h [12]: 315 ng/mL | concentration at 2 h [13]: 16700 ng/mL | concentration at 4 h [14]: 13700 ng/mL | concentration at 24 h [15]: 68000 ng/mL | Kp at 6 h [16]: 27 | MIC90 (Staphylococcus aureus): 0.25 µg/mL (≈ 0.297 µM) | MIC90 (Moraxella catarrhalis): 0.5 µg/mL (≈ 0.595 µM) | MIC90 (Streptococcus pyogenes): ≤ 0.063 µg/mL | RatioAUC/MIC [17]: 1.3 | RatioAUC/MIC [18]: 20.9 | RatioAUC/MIC [19]: 849.6 | RatioAUC/MIC [20]: 26.6 | Cmax [21]: 176000 ng/mL | Tmax [22]: 12 h | Tmax [23]: 2 h | half-life [24]: 14.8 h | AUC(0-t) at 24 h [25]: 10.5 µg·h/mL | Kp at 2 h [26]: 93 | Kp at 24 h [27]: 21.3 | AUC(0-t) at 24 h [28]: 2560 µg·h/mL | Activity (Homo sapiens [29]): 0.1% | Activity (Homo sapiens [30]): 0.9% | Activity (Homo sapiens [31]): 0% | Activity (Homo sapiens [32]): 0% | Activity (Homo sapiens [33]): 90.4%
